Reference: PubChem BioAssay
Records with an inconclusive call do not appear.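 Rule for the calls, unless noted: active = RAM network inhibition above 8.4% in each of two replicates, 3 SD over the compound average; inconclusive = above 8.4% inhibition in only one replicate; inactive = 8.4% inhibition or less in each replicate.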

How the values were obtained:
[1] = OD615 S. cerevisiae growth inhibition, permissive medium, pilot counter-assay, permissive growth control for S. cerevisiae lifespan shortening project (AID 705;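 active = growth inhibition above 25% in both replicates, a cutoff set 3 SD above the mean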); conditions: OD615, 24 h, at 10 µM, hits give high values
Outline: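 Material: engineered DeaD yeast; Compound: one dose 10 µM, DMSO 0.25% final; Detection: absorbance (optical density) at 615 nm; Buffer or medium: permissive raffinose/galactose medium; Timing: 24 h exposure, 30 °C.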

[2] = Restrictive medium S. cerevisiae growth inhibition, OD615, pilot screen of yeast lifespan reduction project, restrictive growth control (AID 706;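 active = growth inhibition above a set limit, 3 SD over mean compound inhibition, in both replicates, cut at about 43% in these data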;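 note: modified DeaD lifespan yeast strain shifted to restrictive glucose medium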); conditions: OD615, 48 h, at 10 µM, hits give high values
Outline: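 Buffer or medium: restrictive glucose medium (CSMM-D); test system: modified S. cerevisiae; doses: single dose of 10 µM compound final, 0.25% DMSO; schedule: 48 h compound exposure at 30 °C; detection: absorbance (optical density) measured at 615 nm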

[3] = viability gain of MRP-1-high H69AR cells under doxorubicin, pilot screen, MRP-1 activator project, CellTiter-Glo, duplicate (AID 807;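 active = viability increase at or above a cutoff of the median across tested compounds plus 3 SD, cut at about 8.5% in these data, passing the limit was not always enough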;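 note: compound pretreatment 18-22 h then 72 h combined with doxorubicin; 0% = doxorubicin alone and 100% = vehicle without doxorubicin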); conditions: H69AR viability with doxorubicin, CellTiter-Glo luminescence; at 10 µM; hits give high values
[4] = growth suppression of beta-catenin knockout HCT116, pilot screen, human colon tumor cells (AID 823;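 active = cell viability at or below a set limit in both duplicate runs, the limit being the all-compound median minus 4 SD, cut at about 23% in these data, passing the limit was not always enough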;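 note: 0% = wells killed by 20 µM Hyamine and 100% = untreated DMSO cell wells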); conditions: CellTiter-Glo, 60 h, at 10 µM, hits give low values
[5] = growth suppression of PTEN-deleted HCT116, pilot screen, cell-based, HCT116 clonal line, CellTiter-Glo (AID 824;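 active = viability at or below 27.92% in each of two runs, the all-compound median minus 4 SD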;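 note: 0% = 20 µM Hyamine control and 100% = vehicle cell control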); conditions: 60 h, at 10 µM, hits give low values
[6] = inhibitors of the yeast RAM network, pilot screen, dse1pr::URA3 reporter, 5-FOA selection (AID 869;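 active = inhibition over a set limit, the all-compound mean plus 3 SD, in both replicate runs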;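 note: 0% = DMSO wells with no growth and 100% = 10 µM 1-NA-PP1 with full growth; RAM network block rescues cells from 5-FOA so hits raise OD615 growth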); conditions: S. cerevisiae dse1pr::URA3 5-FOA growth, OD615, 2 d; at 10 µM; hits give high values; strain carries analog-sensitive mutant Cbk1 kinase
[7] = RAM signaling pathway blockade in yeast – S. cerevisiae, Pdr1DBD-CYC8 efflux-inhibited sensitized strain, primary screen (AID 1298);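 note: 0% = DMSO untreated cells without growth and 100% = 10 µM 1-NA-PP1 full growth; higher means more yeast growth rescued from 5-FOA killing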; conditions: S. cerevisiae cbk1-as DSE1-URA3 strain, 5-FOA growth OD615, 2 d; at 50 µM; hits give high values

Cc1cc(C)nc(NS(=O)(=O)c2ccc(NC(=O)c3ccco3)cc2)n1
inactive: growth inhibition [1] -5.44% | growth inhibition [2] -11.7% | viability increase [3] -1.87% | viability [4] 100% | viability [5] 95.9% | inhibition [6] 0.26% | RAM network inhibition [7] 2.44%

COc1ccc(OC)c(N(CC(=O)NC2CC2)S(=O)(=O)c2ccc(C)cc2)c1
inactive: growth inhibition [1] -13.6% | growth inhibition [2] -20.4% | viability increase [3] -0.94% | viability [4] 96.1% | viability [5] 93.2% | inhibition [6] 0.73% | RAM network inhibition [7] 3.7%

c1ccc2c(c1)CCCN2c1nc2ccccc2n2cnnc12
inactive: growth inhibition [1] -6.12% | growth inhibition [2] -9.76% | viability increase [3] -6.44% | viability [4] 91.2% | viability [5] 83.3% | inhibition [6] 1.44% | RAM network inhibition [7] 4.1%

CCOC(=O)c1nnc2cc(-c3ccccc3)nn2c1C
inactive: growth inhibition [1] 3.76% | growth inhibition [2] 16% | viability increase [3] 0.86% | viability [4] 93.6% | viability [5] 95.3% | inhibition [6] 1.5% | RAM network inhibition [7] 0.86%

CC(=O)c1ccc(-n2nncc2C(C)(C)C)cc1
inactive: growth inhibition [1] -3.02% | growth inhibition [2] -2.67% | viability increase [3] -0.85% | viability [4] 98.6% | viability [5] 99.5% | inhibition [6] 1.47% | RAM network inhibition [7] 0.78%

COc1cccc(N2CCN(C(=O)CN(C)S(=O)(=O)c3ccc4c(c3)CCC(=O)N4)CC2)c1
inactive: growth inhibition [1] -2.86% | growth inhibition [2] -13.8% | viability increase [3] -2.87% | viability [4] 87.6% | viability [5] 85.5% | inhibition [6] 0.59% | RAM network inhibition [7] 7.09%

COc1ccc(Cl)cc1N1C(=O)C2CCCN2C1c1ccccc1F (stereo not given)
inactive: growth inhibition [1] 2.31% | growth inhibition [2] -4.76% | viability increase [3] -3.84% | viability [4] 93% | viability [5] 95.1% | inhibition [6] 1.41% | RAM network inhibition [7] 1.3%

CSc1ccc(S(=O)(=O)Nc2ccc3c(c2)OCCO3)cc1
inactive: growth inhibition [1] -3.2% | growth inhibition [2] -11% | viability increase [3] -3.95% | viability [4] 62.2% | viability [5] 71.9% | inhibition [6] 1.67% | RAM network inhibition [7] -0.87%

CCCOCCOC(=O)C1=C(C)NC(=O)NC1c1cc(Cl)c(O)c(OC)c1 (stereo not given)
inactive: growth inhibition [1] -3.46% | growth inhibition [2] -0.16% | viability increase [3] -0.57% | viability [4] 102% | viability [5] 94.6% | inhibition [6] 0.265% | RAM network inhibition [7] -1.04%

COc1ccc(CCC(C(O)C(F)(F)F)S(=O)c2ccccc2)cc1 (stereo not given)
inactive: growth inhibition [1] -4.67% | growth inhibition [2] -15.5% | viability increase [3] -0.87% | viability [4] 95.4% | viability [5] 101% | inhibition [6] 0.54% | RAM network inhibition [7] 7.13%

CCOC(=O)C1CCN(S(=O)(=O)c2cccc3nonc23)CC1
inactive: growth inhibition [1] -5.04% | growth inhibition [2] -10.7% | viability increase [3] 0.01% | viability [4] 100% | viability [5] 96.8% | inhibition [6] 1.46% | RAM network inhibition [7] -1.5%

COC(=O)c1nc(NC(=O)C(C)(C)C)n[nH]1
inactive: growth inhibition [1] -9.88% | growth inhibition [2] -18.8% | viability increase [3] -3.77% | viability [4] 92.7% | viability [5] 89.8% | inhibition [6] 2.06% | RAM network inhibition [7] 0.47%

O=C(Cc1cc(=O)[nH]c(=O)[nH]1)N1CCN(C(=O)c2ccco2)CC1
inactive: growth inhibition [1] -10.2% | growth inhibition [2] -26.6% | viability increase [3] -2.96% | viability [4] 95.6% | viability [5] 95.6% | inhibition [6] 0.59% | RAM network inhibition [7] 1.53%

COc1ccc(S(=O)(=O)N(CCc2ccccc2)CC(=O)O)cc1OC
inactive: growth inhibition [1] -1.68% | growth inhibition [2] 10.5% | viability increase [3] 0.57% | viability [4] 97.6% | viability [5] 102% | inhibition [6] 1.35% | RAM network inhibition [7] 1.09%

CCOc1cccc2sc(NC(=O)c3ccc(Br)s3)nc12
inactive: growth inhibition [1] -25.6% | growth inhibition [2] -9.82% | viability increase [3] -3.55% | viability [4] 65.4% | viability [5] 58% | inhibition [6] 2.42% | RAM network inhibition [7] 4.63%

Cc1ccc(-c2nc(CS(=O)CC(=O)NCCN3CCOCC3)c(C)o2)cc1 (stereo not given)
inactive: growth inhibition [1] -6.06% | growth inhibition [2] 2.29% | viability increase [3] -0.04% | viability [4] 92.9% | viability [5] 98% | inhibition [6] 1.84% | RAM network inhibition [7] 2.15%

CCCCN(C(=O)NC(=O)C1=C(N2CCOCC2)/C(=C/c2ccccc2)CC1)S(C)(=O)=O
inactive: growth inhibition [1] -2.54% | growth inhibition [2] -6.07% | viability increase [3] -2.95% | viability [4] 86.1% | viability [5] 89.8% | inhibition [6] 0.17% | RAM network inhibition [7] -0.73%

Fc1cc(Br)ccc1Nc1nc2ccccc2n2nnnc12
inactive: growth inhibition [1] -15.9% | growth inhibition [2] -15% | viability increase [3] -4.01% | viability [4] 91.5% | viability [5] 87.2% | inhibition [6] 1.94% | RAM network inhibition [7] 5.36%

CCOC(=O)N1CCC(N2CC34C=CC(O3)C(C(=O)Nc3ccc(C(C)C)cc3)C4C2=O)CC1 (stereo not given)
inactive: growth inhibition [1] 2.48% | growth inhibition [2] -7.2% | viability increase [3] 3.15% | viability [4] 102% | viability [5] 99.6% | inhibition [6] 0.27% | RAM network inhibition [7] -0.37%

COc1ccc(NCCNc2ccc(OC)cc2)cc1
inactive: growth inhibition [1] 5.4% | growth inhibition [2] 7.97% | viability increase [3] -0.82% | viability [4] 58.9% | viability [5] 59.5% | inhibition [6] 0.6% | RAM network inhibition [7] 6.32%

CCc1ccccc1NC1c2ccccc2C(=O)N1c1cc(C)ccn1 (stereo not given)
inactive: growth inhibition [1] -12.1% | growth inhibition [2] -4.82% | viability increase [3] -1.63% | viability [4] 99.1% | viability [5] 101% | inhibition [6] 1.82% | RAM network inhibition [7] 11.4%

O=C(Nc1ccccc1)N1CCN2C(=O)c3ccccc3C12c1ccccc1 (stereo not given)
inactive: growth inhibition [1] -7.51% | growth inhibition [2] -1.31% | viability increase [3] -2.35% | viability [4] 89.9% | viability [5] 89.5% | inhibition [6] 1.29% | RAM network inhibition [7] 2.89%

CCCc1ncc(C(O)c2cccc(OC)c2OC)n1C (stereo not given)
inactive: growth inhibition [1] -11% | growth inhibition [2] -23% | viability increase [3] -2.63% | viability [4] 95.9% | viability [5] 94.4% | inhibition [6] 0.71% | RAM network inhibition [7] 1.45%

CCOC(=O)c1sc(NC(=O)C2CCCO2)c(C(=O)OCC)c1C (stereo not given)
inactive: growth inhibition [1] -9.48% | growth inhibition [2] -8.48% | viability increase [3] -2.56% | viability [4] 102% | viability [5] 93% | inhibition [6] 1.31% | RAM network inhibition [7] 2.09%

Cc1nn(-c2ccccc2)c2c1C(c1ccncc1)C(C#N)=C(N)O2 (stereo not given)
inactive: growth inhibition [1] -12.9% | growth inhibition [2] -0.78% | viability increase [3] -0.07% | viability [4] 92.8% | viability [5] 89.6% | inhibition [6] 0.975% | RAM network inhibition [7] 4.36%
